≈ marks a conversion by molar mass, not a printed value. Non-standard residues stand in square brackets, D forms with d. Residues, ends and D or L forms follow the SMILES beside them. *: point of attachment. dNva(5-oxo-5-(4-MeOPh)) = COc1ccc(C(=O)CC[C@@H](N)C(=O)O)cc1; dPhe(4-Cl) = N[C@H](Cc1ccc(Cl)cc1)C(=O)O; d2Nal = N[C@H](Cc1ccc2ccccc2c1)C(=O)O; Lys(iPr) = CC(C)NCCCC[C@H](N)C(=O)O; NMeY = CN[C@@H](Cc1ccc(O)cc1)C(=O)O; dBta = N[C@H](Cc1csc2ccccc12)C(=O)O; dCit = NC(=O)NCCC[C@@H](N)C(=O)O; d3Pal = N[C@H](Cc1cccnc1)C(=O)O; Nicotinoyl = O=C(c1cccnc1)*
Legend:
[1] = organism: Rattus norvegicus; assay: The negative logarithm of the concentration of the antagonist that requires 2-fold higher concentration of the agonist to release LH from cultured rat pituitary cells; format: functional, cell-based; settings: Pituitary gland cell, read-out: pA2 (converted)
In short: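 Cultured rat pituitary cells stimulated with LHRH agonist in presence of antagonist dissolved in 10 mmol Tris buffer pH 7.4; LH release measured. pA2 taken as negative log of antagonist concentration requiring 2-fold higher agonist concentration for LH release.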

[2] = biological target: T1, Gonadotropin-releasing hormone receptor (Rattus norvegicus, UniProt P30969); assay: The negative logarithm of the concentration of antagonist that inhibits 50% of the binding of 125 I-labeled leuprolide to the rat pituitary LHRH receptor
T1 sequence (P30969 whole entry): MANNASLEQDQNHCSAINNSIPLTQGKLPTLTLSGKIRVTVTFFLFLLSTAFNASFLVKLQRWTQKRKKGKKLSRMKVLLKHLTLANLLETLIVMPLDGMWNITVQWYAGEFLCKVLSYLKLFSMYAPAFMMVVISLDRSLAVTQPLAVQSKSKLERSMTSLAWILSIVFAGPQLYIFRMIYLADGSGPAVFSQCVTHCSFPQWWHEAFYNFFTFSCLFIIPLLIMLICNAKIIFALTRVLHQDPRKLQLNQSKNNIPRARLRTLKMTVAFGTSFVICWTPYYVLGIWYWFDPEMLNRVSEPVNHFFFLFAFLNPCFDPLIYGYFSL
In short: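 Competition binding to rat pituitary LHRH receptor with 125I-labeled leuprolide as radioligand; compounds dissolved in 10 mmol Tris buffer pH 7.4. Concentration inhibiting 50% of tracer binding determined and expressed as its negative logarithm (pKi). TFA salts unless indicated.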

[3] = Solubility was determined in 5% dextrose, pH 4.5; format: physicochemical
In short: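 Solubility measured in 5% dextrose at pH 4.5, reported in mg/mL; some peptides measured as TFA salts, others as acetate salts.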

[4] = organism: Rattus norvegicus; assay: Effective dose of the antagonist that gives 50% of the maximal release of histamine from rat peritoneal mast cells; format: functional; settings: read-out: ED50 (the source's name)
In short: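 Mast cells from rat peritoneum; compounds dissolved in 5.6 mM glucose, 0.1% BSA in Dulbecco phosphate-buffered saline pH 7.4. Released histamine quantified by RIA kit; value is dose giving 50% of maximal histamine release, in µg/mL. Tested as TFA salts unless indicated.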

Ki [2] [nM]	solubility [3] [mg/mL]	EC50 [4] [mg/L]	Structure (SMILES)	Kb [1] [nM]
0.0617	1.1 (≈ 691 µM)	–	CC(=O)N[C@H](Cc1ccc2ccccc2c1)C(=O)N[C@H](Cc1ccc(Cl)cc1)C(=O)N[C@H](Cc1cccnc1)C(=O)N[C@@H](CO)C(=O)N[C@@H](CCCCNC(=O)c1cccnc1)C(=O)N[C@H](CCCCNC(=O)c1cccnc1)C(=O)N[C@@H](CC(C)C)C(=O)N[C@@H](CCCCNC(C)C)C(=O)N1CCC[C@H]1C(=O)N[C@H](C)C(N)=O (Ac-[d2Nal][dPhe(4-Cl)][d3Pal]SK(Nicotinoyl)[dK](Nicotinoyl)L[Lys(iPr)]P[dA]-NH2) [listing 1 of 2 here]	0.0234
–	–	10 (≈ 6.51 µM)	CC(=O)N[C@H](Cc1ccc2ccccc2c1)C(=O)N[C@H](Cc1ccc(Cl)cc1)C(=O)N[C@H](Cc1cccnc1)C(=O)N[C@@H](CO)C(=O)N(C)[C@@H](Cc1ccc(O)cc1)C(=O)N[C@H](CCCCNC(=O)c1cccnc1)C(=O)N[C@@H](CC(C)C)C(=O)N[C@@H](CCCCNC(C)C)C(=O)N1CCC[C@H]1C(=O)N[C@H](C)C(N)=O (Ac-[d2Nal][dPhe(4-Cl)][d3Pal]S[NMeY][dK](Nicotinoyl)L[Lys(iPr)]P[dA]-NH2) [listing 1 of 2 here]	–
0.117	< 1	–	CC(=O)N[C@H](Cc1ccc2ccccc2c1)C(=O)N[C@H](Cc1ccc(Cl)cc1)C(=O)N[C@H](Cc1cccnc1)C(=O)N[C@@H](CO)C(=O)N[C@@H](Cc1ccc(O)cc1)C(=O)N[C@H](CCCNC(N)=O)C(=O)N[C@@H](CC(C)C)C(=O)N[C@@H](CCCNC(=N)N)C(=O)N1CCC[C@H]1C(=O)N[C@H](C)C(N)=O (Ac-[d2Nal][dPhe(4-Cl)][d3Pal]SY[dCit]LRP[dA]-NH2)	–
–	> 20	–	CC(=O)N[C@H](Cc1ccc2ccccc2c1)C(=O)N[C@H](Cc1ccc(Cl)cc1)C(=O)N[C@H](Cc1cccnc1)C(=O)N[C@@H](CO)C(=O)N(C)[C@@H](Cc1ccc(O)cc1)C(=O)N[C@H](CCCCNC(=O)c1cccnc1)C(=O)N[C@@H](CC(C)C)C(=O)N[C@@H](CCCCNC(C)C)C(=O)N1CCC[C@H]1C(=O)N[C@H](C)C(N)=O (Ac-[d2Nal][dPhe(4-Cl)][d3Pal]S[NMeY][dK](Nicotinoyl)L[Lys(iPr)]P[dA]-NH2) [listing 2 of 2 here]	0.00589
–	–	1.11 (≈ 0.776 µM)	CC(=O)N[C@H](Cc1ccc2ccccc2c1)C(=O)N[C@H](Cc1ccc(Cl)cc1)C(=O)N[C@H](Cc1cccnc1)C(=O)N[C@@H](CO)C(=O)N[C@@H](Cc1ccc(O)cc1)C(=O)N[C@H](CCCNC(N)=O)C(=O)N[C@@H](CC(C)C)C(=O)N[C@@H](CCCN=C(N)N)C(=O)N1CCC[C@H]1C(=O)N[C@H](C)C(N)=O (Ac-[d2Nal][dPhe(4-Cl)][d3Pal]SY[dCit]LRP[dA]-NH2) [listing 2 of 2 here]	–
0.0525	–	–	COc1ccc(C(=O)CC[C@@H](NC(=O)[C@H](CCCN=C(N)N)NC(=O)[C@H](CO)NC(=O)[C@@H](Cc2cccnc2)NC(=O)[C@@H](Cc2ccc(Cl)cc2)NC(=O)[C@@H](Cc2ccc3ccccc3c2)NC(C)=O)C(=O)N[C@@H](CC(C)C)C(=O)N[C@@H](CCCN=C(N)N)C(=O)N2CCC[C@H]2C(=O)N[C@H](C)C(N)=O)cc1 (Ac-[d2Nal][dPhe(4-Cl)][d3Pal]SR[dNva(5-oxo-5-(4-MeOPh))]LRP[dA]-NH2) [listing 2 of 2 here]	0.00871
–	–	261 (≈ 164 µM)	CC(=O)N[C@H](Cc1ccc2ccccc2c1)C(=O)N[C@H](Cc1ccc(Cl)cc1)C(=O)N[C@H](Cc1cccnc1)C(=O)N[C@@H](CO)C(=O)N[C@@H](CCCCNC(=O)c1cccnc1)C(=O)N[C@H](CCCCNC(=O)c1cccnc1)C(=O)N[C@@H](CC(C)C)C(=O)N[C@@H](CCCCNC(C)C)C(=O)N1CCC[C@H]1C(=O)N[C@H](C)C(N)=O (Ac-[d2Nal][dPhe(4-Cl)][d3Pal]SK(Nicotinoyl)[dK](Nicotinoyl)L[Lys(iPr)]P[dA]-NH2) [listing 2 of 2 here]	–

Further lines, the molecule ahead of its results:

Structure (SMILES)	Ki [2] [nM]	solubility [3] [mg/mL]	EC50 [4] [mg/L]	Kb [1] [nM]
CC(=O)N[C@H](Cc1ccc2ccccc2c1)C(=O)N[C@H](Cc1ccc(Cl)cc1)C(=O)N[C@H](Cc1cccnc1)C(=O)N[C@@H](CO)C(=O)N[C@@H](Cc1ccc(O)cc1)C(=O)N[C@H](CCCNC(N)=O)C(=O)N[C@@H](CC(C)C)C(=O)N[C@@H](CCCN=C(N)N)C(=O)N1CCC[C@H]1C(=O)N[C@H](C)C(N)=O (Ac-[d2Nal][dPhe(4-Cl)][d3Pal]SY[dCit]LRP[dA]-NH2) [listing 1 of 2 here]	–	–	–	0.0355
COc1ccc(C(=O)CC[C@@H](NC(=O)[C@H](CCCN=C(N)N)NC(=O)[C@H](CO)NC(=O)[C@@H](Cc2cccnc2)NC(=O)[C@@H](Cc2ccc(Cl)cc2)NC(=O)[C@@H](Cc2ccc3ccccc3c2)NC(C)=O)C(=O)N[C@@H](CC(C)C)C(=O)N[C@@H](CCCN=C(N)N)C(=O)N2CCC[C@H]2C(=O)N[C@H](C)C(N)=O)cc1 (Ac-[d2Nal][dPhe(4-Cl)][d3Pal]SR[dNva(5-oxo-5-(4-MeOPh))]LRP[dA]-NH2) [listing 1 of 2 here]	–	–	1.11 (≈ 0.747 µM)	–
CC(=O)N[C@H](Cc1ccc(Cl)cc1)C(=O)N[C@H](Cc1ccc(Cl)cc1)C(=O)N[C@H](Cc1csc2ccccc12)C(=O)N[C@@H](CO)C(=O)N[C@@H](Cc1ccc(O)cc1)C(=O)N[C@H](CCCCN)C(=O)N[C@@H](CC(C)C)C(=O)N[C@@H](CCCN=C(N)N)C(=O)N1CCC[C@H]1C(=O)N[C@H](C)C(N)=O [listing 1 of 2 here]	–	–	0.62 (≈ 0.43 µM)	–
CC(=O)N[C@H](Cc1ccc2ccccc2c1)C(=O)N[C@H](Cc1ccc(Cl)cc1)C(=O)N[C@H](Cc1cccnc1)C(=O)N[C@@H](CO)C(=O)N(C)[C@@H](Cc1ccc(O)cc1)C(=O)N[C@H](CCCNC(N)=O)C(=O)N[C@@H](CC(C)C)C(=O)N[C@@H](CCCN=C(N)N)C(=O)N1CCC[C@H]1C(=O)N[C@H](C)C(N)=O [listing 1 of 2 here]	0.0135	12 (≈ 8300 µM)	–	0.0158
CC(=O)N[C@H](Cc1ccc2ccccc2c1)C(=O)N[C@H](Cc1ccc(Cl)cc1)C(=O)N[C@H](Cc1cccnc1)C(=O)N[C@@H](CO)C(=O)N(C)[C@@H](Cc1ccc(O)cc1)C(=O)N[C@H](CCCNC(N)=O)C(=O)N[C@@H](CC(C)C)C(=O)N[C@@H](CCCN=C(N)N)C(=O)N1CCC[C@H]1C(=O)N[C@H](C)C(N)=O [listing 2 of 2 here]	–	–	1.65 (≈ 1.14 µM)	–
CC(=O)N[C@H](Cc1ccc(Cl)cc1)C(=O)N[C@H](Cc1ccc(Cl)cc1)C(=O)N[C@H](Cc1csc2ccccc12)C(=O)N[C@@H](CO)C(=O)N(C)[C@@H](Cc1ccc(O)cc1)C(=O)N[C@H](CCCCN)C(=O)N[C@@H](CC(C)C)C(=O)N[C@@H](CCCN=C(N)N)C(=O)N1CCC[C@H]1C(=O)N[C@H](C)C(N)=O (Ac-[dPhe(4-Cl)][dPhe(4-Cl)][dBta]S[NMeY][dK]LRP[dA]-NH2) [listing 1 of 2 here]	–	–	< 0.5	–
CC(=O)N[C@H](Cc1ccc(Cl)cc1)C(=O)N[C@H](Cc1ccc(Cl)cc1)C(=O)N[C@H](Cc1csc2ccccc12)C(=O)N[C@@H](CO)C(=O)N(C)[C@@H](Cc1ccc(O)cc1)C(=O)N[C@H](CCCCN)C(=O)N[C@@H](CC(C)C)C(=O)N[C@@H](CCCN=C(N)N)C(=O)N1CCC[C@H]1C(=O)N[C@H](C)C(N)=O (Ac-[dPhe(4-Cl)][dPhe(4-Cl)][dBta]S[NMeY][dK]LRP[dA]-NH2) [listing 2 of 2 here]	0.0234	> 25	–	0.00501
CC(=O)N[C@H](Cc1ccc(Cl)cc1)C(=O)N[C@H](Cc1ccc(Cl)cc1)C(=O)N[C@H](Cc1csc2ccccc12)C(=O)N[C@@H](CO)C(=O)N[C@@H](Cc1ccc(O)cc1)C(=O)N[C@H](CCCCN)C(=O)N[C@@H](CC(C)C)C(=O)N[C@@H](CCCN=C(N)N)C(=O)N1CCC[C@H]1C(=O)N[C@H](C)C(N)=O [listing 2 of 2 here]	0.0331	< 0.1	–	0.00646

Source: ChEMBL document CHEMBL1126974, “The effect of NMeTyr5 substitution in luteinizing hormone-releasing hormone antagonists” (J Med Chem, 1993)
